# System: Morganella morganii
# Experiment: Minimum inhibitory concentration against aerobic organism Morganella morganii strain 2833
# Format: functional
# Conditions: Morganella morganii; read-out: MIC
# Outline: (§1)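 Agar-dilution MIC in µg/mL against aerobic bacterial strains on tryptocase soy agar, with inoculum applied as spots. Most series used 10^5 cfu per spot, and a later series used 10^4 cfu per spot. In some tables, footnoted strains were instead tested on Mueller-Hinton or nutrient agar. β-Lactamase-producing strains are flagged.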
row,MIC,Structure (SMILES)
1,> 128 µg/mL,O=C([O-])C1=CCS[C@@H]2[C@H](Nc3cc[n+](Cc4ccccc4)cc3)C(=O)N12
2,> 128 µg/mL,CC(=O)OCC1=C(C(=O)[O-])N2C(=O)[C@@H](Nc3cc[n+](Cc4ccccc4)cc3)[C@H]2SC1

# System: Enterobacter cloacae
# Experiment: Minimum inhibitory concentration against aerobic organism Enterobacter cloacae strain 2646
# Format: functional
# Conditions: Enterobacter cloacae; read-out: MIC
# Outline: as §1
row,MIC,Structure (SMILES)
1,8 µg/mL,O=C([O-])C1=CCS[C@@H]2[C@H](Nc3cc[n+](Cc4ccccc4)cc3)C(=O)N12
2,0.5 µg/mL,CC1(C)SC2C(Nc3cc[n+](COCC(Cl)(Cl)Cl)cc3)C(=O)N2[C@H]1C(=O)[O-] (stereo partly drawn)
3,4 µg/mL,CC(=O)OCC1=C(C(=O)[O-])N2C(=O)[C@@H](Nc3cc[n+](Cc4ccccc4)cc3)[C@H]2SC1

# System: Klebsiella pneumoniae
# Experiment: Minimum inhibitory concentration against aerobic organism Klebsiella pneumoniae strain 2882
# Format: functional
# Conditions: Klebsiella pneumoniae; read-out: MIC
# Outline: as §1
row,MIC,Structure (SMILES)
1,< 0.06 µg/mL,O=C([O-])C1=CCS[C@@H]2[C@H](Nc3cc[n+](Cc4ccccc4)cc3)C(=O)N12
2,0.5 µg/mL,CC1(C)SC2C(Nc3cc[n+](COCC(Cl)(Cl)Cl)cc3)C(=O)N2[C@H]1C(=O)[O-] (stereo partly drawn)
3,< 0.06 µg/mL,CC(=O)OCC1=C(C(=O)[O-])N2C(=O)[C@@H](Nc3cc[n+](Cc4ccccc4)cc3)[C@H]2SC1

# System: Proteus mirabilis
# Experiment: Minimum inhibitory concentration against aerobic organism Proteus mirabilis strain 2830
# Format: functional
# Conditions: Proteus mirabilis; read-out: MIC
# Outline: as §1
row,MIC,Structure (SMILES)
1,> 128 µg/mL,O=C([O-])C1=CCS[C@@H]2[C@H](Nc3cc[n+](Cc4ccccc4)cc3)C(=O)N12
2,> 128 µg/mL,CC(=O)OCC1=C(C(=O)[O-])N2C(=O)[C@@H](Nc3cc[n+](Cc4ccccc4)cc3)[C@H]2SC1

# System: Proteus vulgaris
# Experiment: Minimum inhibitory concentration against aerobic organism Proteus vulgaris strain 2829
# Format: functional
# Conditions: Proteus vulgaris; read-out: MIC
# Outline: as §1
row,MIC,Structure (SMILES)
1,0.125 µg/mL,O=C([O-])C1=CCS[C@@H]2[C@H](Nc3cc[n+](Cc4ccccc4)cc3)C(=O)N12
2,0.125 µg/mL,CC(=O)OCC1=C(C(=O)[O-])N2C(=O)[C@@H](Nc3cc[n+](Cc4ccccc4)cc3)[C@H]2SC1

# System: Klebsiella aerogenes
# Experiment: Minimum inhibitory concentration against aerobic organism Enterobacter aerogenes strain 2906
# Format: functional
# Conditions: Klebsiella aerogenes; read-out: MIC
# Outline: as §1
row,MIC,Structure (SMILES)
1,64 µg/mL,O=C([O-])C1=CCS[C@@H]2[C@H](Nc3cc[n+](Cc4ccccc4)cc3)C(=O)N12
2,16 µg/mL,CC(=O)OCC1=C(C(=O)[O-])N2C(=O)[C@@H](Nc3cc[n+](Cc4ccccc4)cc3)[C@H]2SC1

# System: Pseudomonas aeruginosa
# Experiment: Minimum inhibitory concentration against aerobic organism Pseudomonas aeruginosa strain 2835
# Format: functional
# Conditions: not given
# Outline: as §1
row,MIC,Structure (SMILES)
1,128 µg/mL,O=C([O-])C1=CCS[C@@H]2[C@H](Nc3cc[n+](Cc4ccccc4)cc3)C(=O)N12
2,> 128 µg/mL,CC(=O)OCC1=C(C(=O)[O-])N2C(=O)[C@@H](Nc3cc[n+](Cc4ccccc4)cc3)[C@H]2SC1

# System: Shigella
# Experiment: Minimum inhibitory concentration against aerobic organism Shigella species strain 2880
# Format: functional
# Conditions: Shigella; read-out: MIC
# Outline: as §1
row,MIC,Structure (SMILES)
1,< 0.06 µg/mL,O=C([O-])C1=CCS[C@@H]2[C@H](Nc3cc[n+](Cc4ccccc4)cc3)C(=O)N12
2,< 0.06 µg/mL,CC1(C)SC2C(Nc3cc[n+](COCC(Cl)(Cl)Cl)cc3)C(=O)N2[C@H]1C(=O)[O-] (stereo partly drawn)
3,< 0.06 µg/mL,CC(=O)OCC1=C(C(=O)[O-])N2C(=O)[C@@H](Nc3cc[n+](Cc4ccccc4)cc3)[C@H]2SC1

# System: not listed separately
# Experiment: Minimum inhibitory concentration against aerobic organism Salmonella schottmuelleri strain 2837
# Format: functional
# Conditions: Salmonella; read-out: MIC
# Outline: as §1
row,MIC,Structure (SMILES)
1,< 0.06 µg/mL,O=C([O-])C1=CCS[C@@H]2[C@H](Nc3cc[n+](Cc4ccccc4)cc3)C(=O)N12
2,< 0.06 µg/mL,CC1(C)SC2C(Nc3cc[n+](COCC(Cl)(Cl)Cl)cc3)C(=O)N2[C@H]1C(=O)[O-] (stereo partly drawn)
3,< 0.06 µg/mL,CC(=O)OCC1=C(C(=O)[O-])N2C(=O)[C@@H](Nc3cc[n+](Cc4ccccc4)cc3)[C@H]2SC1

# System: Escherichia coli
# Experiment: MIC against aerobic organism Escherichia coli strain 2891
# Format: functional
# Conditions: Escherichia coli; read-out: MIC
# Outline: as §1
row,MIC,Structure (SMILES)
1,1 µg/mL,O=C([O-])C1=CCS[C@@H]2[C@H](Nc3cc[n+](Cc4ccccc4)cc3)C(=O)N12
2,0.5 µg/mL,CC1(C)SC2C(Nc3cc[n+](COCC(Cl)(Cl)Cl)cc3)C(=O)N2[C@H]1C(=O)[O-] (stereo partly drawn)
3,0.5 µg/mL,CC(=O)OCC1=C(C(=O)[O-])N2C(=O)[C@@H](Nc3cc[n+](Cc4ccccc4)cc3)[C@H]2SC1

# System: Enterococcus faecalis
# Experiment: Minimum inhibitory concentration against aerobic organism Streptococcus faecalis strain 2864
# Format: functional
# Conditions: not given
# Outline: as §1
row,MIC,Structure (SMILES)
1,128 µg/mL,O=C([O-])C1=CCS[C@@H]2[C@H](Nc3cc[n+](Cc4ccccc4)cc3)C(=O)N12
2,128 µg/mL,CC1(C)SC2C(Nc3cc[n+](COCC(Cl)(Cl)Cl)cc3)C(=O)N2[C@H]1C(=O)[O-] (stereo partly drawn)
3,128 µg/mL,CC(=O)OCC1=C(C(=O)[O-])N2C(=O)[C@@H](Nc3cc[n+](Cc4ccccc4)cc3)[C@H]2SC1

# System: Serratia marcescens
# Experiment: Minimum inhibitory concentration against aerobic organism Serratia marcescens strain 2852
# Format: functional
# Conditions: Serratia marcescens; read-out: MIC
# Outline: as §1
row,MIC,Structure (SMILES)
1,> 128 µg/mL,O=C([O-])C1=CCS[C@@H]2[C@H](Nc3cc[n+](Cc4ccccc4)cc3)C(=O)N12
2,> 128 µg/mL,CC(=O)OCC1=C(C(=O)[O-])N2C(=O)[C@@H](Nc3cc[n+](Cc4ccccc4)cc3)[C@H]2SC1

# System: Staphylococcus aureus
# Experiment: Minimum inhibitory concentration against aerobic organism Staphylococcus aureus strain 2868
# Format: functional
# Conditions: Staphylococcus aureus; read-out: MIC
# Outline: as §1
row,MIC,Structure (SMILES)
1,16 µg/mL,O=C([O-])C1=CCS[C@@H]2[C@H](Nc3cc[n+](Cc4ccccc4)cc3)C(=O)N12
2,> 128 µg/mL,CC1(C)SC2C(Nc3cc[n+](COCC(Cl)(Cl)Cl)cc3)C(=O)N2[C@H]1C(=O)[O-] (stereo partly drawn)
3,4 µg/mL,CC(=O)OCC1=C(C(=O)[O-])N2C(=O)[C@@H](Nc3cc[n+](Cc4ccccc4)cc3)[C@H]2SC1

# — ChEMBL document CHEMBL1122046, “Quaternary heterocyclylamino beta-lactams: a generic alternative to the classical acylamino side chain” (1982)
